# Assay outcomes as filed in PubChem.
# A selection: hits, their analogues and other compounds. The true share with any hit is near 3.1%.
# KCNQ1 pot – potentiators or activators of human KCNQ1 potassium channel. AID 2648. B-score at 10 µM. 0.35% of 310,000 active. CHO-K1 KCNQ1, thallium flux FluxOR fluorescence; hits give high values;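 active = fluorescence ratio B-score, a plate-corrected score, at least three library SD, with initial intensity B-score within 5 SD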
#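 Assay system: stable KCNQ1 CHO-K1 line; medium: assay buffer, equal DMSO in all wells; timing: 90 min dye loading and 20 min compound exposure, both at room temperature; technique: kinetic FluxOR thallium fluorescence, 10-s 1-Hz baseline, 110-s post-stimulus read; read-out basis: B score of baseline-normalized fluorescence ratio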
# KCNK9 block – blocks the human KCNK9 two-pore domain potassium channel; Q9NPC2; HEK293 KCNK9, FluxOR thallium flux fluorescence; hits give low values; B-score at 10 µM; 1.2% of 310,000 active; AID 488922;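 active = ratio B-score over 3 SD below the library mean, with starting fluorescence within 5 SD of its mean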;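 also: negative B-score means less thallium flux so channel inhibition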
# Target sequence (Q9NPC2 whole entry, looked up, the tested form may be a part): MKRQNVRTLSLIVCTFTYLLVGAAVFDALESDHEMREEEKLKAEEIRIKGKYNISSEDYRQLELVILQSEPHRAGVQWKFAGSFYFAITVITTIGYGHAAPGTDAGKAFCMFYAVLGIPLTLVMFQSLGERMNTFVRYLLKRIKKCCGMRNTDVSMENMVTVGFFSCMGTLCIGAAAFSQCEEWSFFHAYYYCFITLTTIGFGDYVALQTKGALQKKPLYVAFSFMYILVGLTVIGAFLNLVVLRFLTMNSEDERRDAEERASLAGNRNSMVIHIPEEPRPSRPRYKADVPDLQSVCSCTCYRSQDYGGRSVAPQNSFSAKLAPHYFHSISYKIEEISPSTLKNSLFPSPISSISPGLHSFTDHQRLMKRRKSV
# KCNQ1 block – inhibitors of human KCNQ1 potassium channel; P51787; CHO-K1 KCNQ1, FluxOR thallium flux fluorescence; hits give high values; B-score at 10 µM; 1.3% of 310,000 active; AID 2642;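 active = compounds whose thallium flux B-score, printed positive for inhibition, exceeds three library SD while starting fluorescence stays within three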;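 also: channel opened by potassium depolarization with thallium stimulus after 20 min compound exposure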
# hERG rescue – compounds protecting human hERG from proarrhythmic drug block; Q12809; CHO-hERG, FluxOR thallium flux, dofetilide IC70 present; activation (rescue from dofetilide block), less the hit threshold, % at 10 µM; 0.51% of 310,000 active; AID 1511;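 active = activation above the mean of controls blocked by dofetilide plus 5 SD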;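 also: thallium influx through hERG after potassium depolarization seen as dye fluorescence rise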
# KCNK3 inh – human KCNK3 channel inhibition, primary screen. O14649. CHO-KCNK3 thallium flux, FluxOR fluorescence; hits give low values. B-score at 10 µM. 0.84% of 340,000 active. AID 602410;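 active = B-score under library mean minus 4 SD, starting fluorescence ratio at most library mean plus 5 SD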;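 also: more negative B-score means stronger inhibition of thallium flux through KCNK3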
# KCNK9 inh conf – confirmation of human KCNK9 potassium channel inhibitors | shares compounds with KCNK9 block | HEK293 KCNK9 cells, FluxOR thallium flux fluorescence | inhibition, % at 10 µM | 43% of 4,900 active | AID 492992;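 active = thallium signal inhibited by more than 5 SD of the compound-free buffer control wells, on both duplicate plates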;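 also: 0% = assay buffer control wells without compound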
# Kir21 sel – tests whether KCNK9 modulators also affect mouse Kir2.1. shares compounds with KCNK9 block. Kir2.1 cells, FluxOR thallium flux fluorescence. inhibition, % at 10 µM. 4% of 4,900 active. AID 492993;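 active = thallium signal drop more than 5 SD beyond the mean of the no-compound control wells, seen in both duplicate plates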;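 also: signal is fluorescence rise after thallium addition divided by baseline fluorescence; plate controls were assay buffer only for no effect and full block by chlorpromazine control for full effect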
# HEK293 Tl ctr – second check of KCNK9 modulator effects in non-induced HEK293 cells. shares compounds with KCNK9 block. FluxOR thallium flux. inhibition, % at 10 µM. 40% of 4,900 active. AID 492997;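 active = thallium signal drop beyond 5 SD of the untreated control mean, on both duplicate plates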;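 also: plate controls were buffer only IC0 wells for no effect and SID17386958 at its maximal inhibitory level for full effect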
# Numbers without * were called inactive; i = inactive; / = not tested or not shown.
SMILES,KCNQ1 pot,KCNK9 block,KCNQ1 block,hERG rescue,KCNK3 inh,KCNK9 inh conf,Kir21 sel,HEK293 Tl ctr
O=C(Nc1nccs1)c1cc2sccc2n1Cc1ccc(F)cc1,i,i,i,-10.7,i,/,/,/
CC1=C([N+](=O)[O-])C(c2cccc(Br)c2)C2=C(N1)c1ccccc1C2=O (centres undefined),i,-8.37*,10*,-11.3,i,53.5%*,i,38.0%*
O=C(CCCOc1ccccc1)NC1CCCc2ccccc21 (centres undefined),i,i,i,-5.4,i,i,i,i
CC(=O)c1c(N2CCN(C)CC2)nc(=S)n(Cc2ccccc2)c1C,i,i,i,-2.9,i,/,/,/
Cc1cc(=O)[nH]c(N2CCN(Cc3ccccc3)CC2)n1,i,i,i,-7.8,i,/,/,/
Cc1noc(C)c1S(=O)(=O)N(C)C[C@H]1Oc2ccc(NC(=O)CCC(F)(F)F)cc2C(=O)N([C@H](C)CO)C[C@@H]1C,/,/,/,/,i,/,/,/
CN(CC(=O)NC1CCCc2ccccc21)C1CCCCC1 (centres undefined),i,i,i,-6.7,i,/,/,/
O=C(O)C1CCCCC1C(=O)Nc1ccc(S(=O)(=O)N2CCCCC2)cc1 (centres undefined),i,i,i,-8.5,i,/,/,/
CCN1CCN(CCNC(=O)CCCn2nc(C)c3c(C)n(-c4ccc(C)cc4)nc3c2=O)CC1,i,i,i,0.9,i,/,/,/
N#Cc1cc(-c2ccccc2)cnc1Sc1ccc(Cl)cc1,i,i,i,-14.5,i,i,i,i
O=c1oc2ccccc2c(Nc2cc3ccccc3cc2O)c1[N+](=O)[O-],i,i,i,-12.8,i,i,i,i
CCc1nnc(NC(=O)c2ccncc2)s1,i,i,i,-5.4,i,/,/,/
Cc1ccc(C2CC2C(=O)NNC(=S)Nc2cccc(Cl)c2)cc1 (centres undefined),i,i,6*,-22.4,i,i,i,i
C=CCOc1ccc(/C=C/C(=O)OCc2csc(CC(=O)Nc3ccccc3C)n2)cc1,/,/,/,/,i,/,/,/
CCCCn1c(SCC(=O)N2CCOCC2)nnc1-c1ccoc1C,i,i,i,-0.3,i,/,/,/
